D1 allo mod = allosterically modulates the human D1 dopamine receptor; P21728; HEK293 D1, CRE-luciferase, dopamine EC30 potentiation; actives deviate in either direction; B-score at 10 µM; 5.9% of 58,000 active;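 active means luminescence count or its row- and column-corrected plate score outside the 99.7% band of the plate's sample wells, on either side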
Target sequence (P21728 whole entry, looked up): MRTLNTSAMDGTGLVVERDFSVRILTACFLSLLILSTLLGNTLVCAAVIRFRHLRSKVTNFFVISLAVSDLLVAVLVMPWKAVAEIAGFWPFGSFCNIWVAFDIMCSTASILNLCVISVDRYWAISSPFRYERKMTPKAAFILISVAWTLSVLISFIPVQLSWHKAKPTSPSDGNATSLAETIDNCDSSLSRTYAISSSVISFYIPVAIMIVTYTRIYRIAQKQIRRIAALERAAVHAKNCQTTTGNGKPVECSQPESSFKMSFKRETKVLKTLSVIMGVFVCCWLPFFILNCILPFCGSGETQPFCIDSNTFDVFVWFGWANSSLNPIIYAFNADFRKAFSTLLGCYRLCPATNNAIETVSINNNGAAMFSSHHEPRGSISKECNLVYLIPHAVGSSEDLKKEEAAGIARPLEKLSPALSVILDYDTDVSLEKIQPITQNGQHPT
AP complement = orthogonal test for alternative complement pathway inhibitors; Human serum alternative complement pathway, LPS-coated ELISA, C3 deposition; tested in compound mixtures; 0.08% of 62,000 active; AID 1235; inhibition, % at 5 µM;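 active means inhibition above 30% in each of the two pooled mixtures holding the compound, so the lower value exceeds 30%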;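 further: 0% = serum in Mg-EGTA without compound and 100% = EDTA serum blank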
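Assay system: Human serum alternative complement pathway, C3 deposition on LPS-coated wells | Incubation: 1 h serum-compound exposure at 37 °C | Doses: 5 µM per compound in ten-compound mixtures | Read-out: Percent inhibition | Technique: ELISA with HRP anti-human C3 antibody, TMB substrate, absorbance 450 nm | Replication: Two pool placements per compound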
Ec RNAP inh = inhibitors of Escherichia coli RNA polymerase; 0.2% of 62,000 active; P0A8V2; inhibition, %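 (tested at 10 µM)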; E. coli RNA polymerase, fluorescence transcription assay; in the data active means inhibition above about 20%;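 further: 0% = enzyme without compound and 100% = no enzyme blank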
hDAT+cocaine = modulates human dopamine transporter uptake under cocaine; Q01959; LLC-PK1 hDAT cells, [14C]-dopamine uptake with cocaine IC80; actives deviate in either direction; B-score at 10 µM; 1.3% of 110,000 active; AID 449768;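 active means Z score or B-score, a plate-position-corrected score, falls beyond the plate's 99.7% confidence bounds, in either direction; inactive means both scores lie inside the 99.7% bounds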;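 further: scored against the spread of the other compound wells on the same plate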
HEK293 NFkB inh = lowers PMA/ionomycin-induced NF-kB signal in HEK293 cells. HEK-293 NF-kB luciferase reporter, luminescence. inhibition, % at 3 µM. 0.21% of 62,000 active. AID 465;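 active means inhibition above the mean of all tested compounds plus 3 SD, cut at about 40% in these data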;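 further: 0% = stimulated DMSO wells and 100% = 10 µM reference inhibitor 5653914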
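Timing: 1 h pretreatment, 16 h stimulation, 37 °C; system: HEK-293 cells with stable firefly luciferase reporter driven by four HIV NF-kB elements; doses: 3 µM once, 0.30% DMSO; measured by: luciferase luminescence; control set: DMSO and 10 µM reference inhibitor; repeats: single test; reagent: PMA plus ionomycin mix as NF-kB-activating stimulus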
D1 PAM confirm = D1 receptor (human) allosteric modulation, confirmed. shares compounds with D1 allo mod. HEK293 D1 CRE-luciferase, dopamine EC30 potentiation; stronger effect = higher value. luminescence at 10 µM. 88% of 2,200 active. AID 642;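 active means luminescence in either of two replicates above the same-plate mean plus 3 SD of the low-dose dopamine control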
D1 ag no DA = secondary test of D1 modulators: activity without dopamine; shares compounds with D1 allo mod; HEK293 D1 CRE-luciferase, luminescence, no dopamine; stronger effect = higher value; 0.8% of 1,900 active; luminescence at 10 µM; in the data active means luminescence above about 3900
Isoprot counter = counter-screen for D1 modulators: isoproterenol response in HEK293 cells; 63% of 2,200 active; calls only at 10 µM; shares compounds with D1 allo mod; AID 647; HEK293 D1 CRE-luciferase, isoproterenol EC30 counter-screen;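 active means luminescence in either replicate above plate mean of wells with a partly effective reference agonist dose plus 3 SD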;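 further: isoproterenol raises cAMP through native beta-adrenoceptor Gs so signal bypasses D1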
* hit, by the source's call; i = inactive; . = no result given; + = active, no number. Shown is part of a subset that was picked to be rich in hits.

SMILES	D1 allo mod	AP complement	Ec RNAP inh	hDAT+cocaine	HEK293 NFkB inh	D1 PAM confirm	D1 ag no DA	Isoprot counter
Cc1ccccc1NC(=O)c1nc[nH]c1C(=O)NCc1ccccc1	5.1*	1	3	-0.48	18	14280*	1616	i
Cc1ccc(/C=[N+](/[O-])C2SC(=S)N(C)C2(C)C)cc1 (stereo unspecified)	.	.	.	-0.25	.	.	.	.
Cn1c(=O)[nH]c(=O)c2c1nc(Sc1ncccn1)n2CCCc1ccccc1	9.6*	26	2	-0.077	5	18924*	1792	+
COC(=O)c1ccccc1NC(=O)c1noc2c1CC(C(C)(C)C)CC2 (stereo unspecified)	-0.21	10	-2	0.39	13	.	.	.
CCn1c(=NC(=O)c2ccc(N3C(=O)CCC3=O)cc2)sc2c(OC)ccc(OC)c21	9.9*	14	9	-2	10	22036*	1820	+
CCC(C)n1cnc2c(c1=O)c1nc3ccccc3nc1n2-c1ccc2c(c1)OCCO2 (stereo unspecified)	0.0098	14	0	.	9	.	.	.
O=C(NCc1ccco1)c1cnn2c(C(F)(F)F)cc(-c3ccccc3)nc12	2	24	11	-0.85	8	.	.	.
O=C(NC1CCCCC1)c1ccccc1NC(=O)C1CC(=O)N(c2ccc(Cl)cc2)C1 (stereo unspecified)	.	.	.	0.044	.	.	.	.
NC(=O)COc1ccc(NC(=O)OCc2ccccc2)cc1	5.6*	0	9	-0.85	9	10828*	1812	i
CCOC(=O)N1CC=C2C(C#N)=C(N)C(C#N)(C#N)[C@H](c3ccc(OCC)c(OCC)c3)[C@H]2C1	0.79	12	6	-0.23	9	.	.	.
Cc1ccc(-n2nc3c(c2NC(=O)c2c(-c4ccccc4Cl)noc2C)CSC3)cc1	4.6*	16	4	3*	0	4636	1496	i
COC(=O)CSc1nc2sc3c(c2c(=O)n1C1CCCCC1)CCN(C)C3	15*	8	3	.	.	21932*	1592	+
Cc1ccc(S(=O)(=O)n2nc(-c3ccco3)nc2SCc2ccccc2)cc1	0.0023	.	.	-1.5	-1	.	.	.
CCOc1ccc(-c2[nH]ncc2-c2ccc(OC)c(OC)c2)c(O)c1	5.2*	4	.	0.88	33	13188*	1944	+
COC(=O)C1=C(C(=O)OC)[C@@H]2N(C)c3ccccc3[C@@]23C[C@@H](CO)N=C3N1	.	.	.	-1	.	.	.	.
CCOC(=O)C1=C(C)NC(C)=C(C(=O)OCC)C1C(=O)OCC(=O)c1ccc2c(c1)OCCO2	10*	7	5	1.4	1	7616*	1608	+
O=C(COc1ccccc1)NCc1nnc(SCC(=O)Nc2nccs2)n1-c1ccccc1	3.9*	15	-6	-0.11	1	7240	1652	i
COc1cccc(/C=N/n2c(SC)nnc2-c2ccccc2)c1OC	6*	15	5	-0.046	4	8100*	1656	+
CN1CCN(c2ccc(Cl)cc2NC(=O)c2cccc(S(=O)(=O)N(C)C)c2)CC1	5.2*	17	2	0.26	11	13264*	1580	i
CCOC(=O)Nc1sc(C)nc1-c1ccccc1	3.7*	12	-2	-0.31	2	5108	1368	i
O=C(O)CCC(=O)Nc1ccc(S(=O)(=O)Nc2nccs2)cc1	0.4	6	9	-0.79	.	.	.	.
COc1ccc(C2CC(=O)Nc3ccccc3S2(=O)=O)cc1OC (stereo unspecified)	2.9*	22	0	-0.84	12	9916*	1608	i
Nc1nc(SCc2ccc(Cl)cc2Cl)n[nH]1	0.6	4	-1	-2.7	12	.	.	.
CC(=O)C(C)Oc1ccc2c3c(c(=O)oc2c1)CCCCC3 (stereo unspecified)	1.5	-4	-2	-0.042	-24	.	.	.
COc1ccc(NC(=O)C2CCN(S(=O)(=O)c3cccc4cccnc34)CC2)cc1OC	3.6*	18	2	.	15	13296*	1648	+
SMILES	D1 allo mod	AP complement	Ec RNAP inh	hDAT+cocaine	HEK293 NFkB inh	D1 PAM confirm	D1 ag no DA	Isoprot counter
NC(=O)c1cnccn1	.	.	.	0.043	.	.	.	.
CCOC(=O)C1CCCCN1Cc1cc(Cl)ccc1O (stereo unspecified)	4*	23	5	-0.024	.	8896*	.	+
CCOC(=O)C1CCN(CCC(=O)Nc2ccccc2Cl)CC1	.	.	.	-0.27	.	.	.	.
Cn1c(=O)[nH]c(=O)c2c1nc(Sc1ccccc1)n2CCc1ccccc1	9.2*	-1	6	1	-2	20140*	1684	+
CC(SCc1cn2cc(Cl)ccc2n1)C(=O)O (stereo unspecified)	.	.	.	0.32	.	.	.	.
CC1(C)Cc2c(c(-c3ccccc3Cl)[nH]c(=O)c2C#N)CO1	.	.	7	2	.	.	.	.
Nc1nc(Cl)nc2c1ncn2[C@@H]1O[C@H](CO)[C@@H](O)[C@H]1O	24*	20	5	-0.57	.	16252*	5660*	+
Cc1cc(C(=O)CSc2nnnn2-c2ccc(O)cc2)c(C)n1Cc1ccc2c(c1)OCO2	.	-2	10	-0.77	14	.	.	.
Nc1c(S(=O)(=O)c2cccs2)c2nc3ccccc3nc2n1Cc1cccs1	0.58	15	2	-0.82	9	.	.	.
O=C(NC1CCCc2ccccc21)C1CCC(CNc2c(N3CCOCC3)c(=O)c2=O)CC1 (stereo unspecified)	0.19	14	6	-1	2	.	.	.
COc1ccc(Nc2ncc3c(n2)CC(c2ccc(C)cc2)CC3=O)cc1 (stereo unspecified)	.	.	.	0.25	.	.	.	.
COc1ccc(C2=CC(c3ccc(OC)c(OC)c3)n3nnnc3N2)c(OC)c1 (stereo unspecified)	9.3*	7	3	0.48	4	15796*	2008	+
CCOC(=O)c1cnn2c(C(F)F)cc(C3CC3)nc12	3.7*	22	7	-0.73	7	14020*	1636	+
C/C(N)=C(/C#N)C(=O)COC(=O)CC12CC3CC(CC(C3)C1)C2	.	.	.	-0.055	.	.	.	.
Cc1cc(NC(=O)CC(CN(C)S(=O)(=O)c2ccccc2)c2ccccc2)no1 (stereo unspecified)	-0.82	12	0	0.63	9	.	.	.
O=C(CCCCCn1c(=O)[nH]c2ccsc2c1=O)N1CCN(C2CCCCC2)CC1	-0.2	8	9	-0.11	13	.	.	.
COc1cc(CN(C)CC(=O)c2[nH]c(C)c(C(C)=O)c2C)ccc1OC(F)F	5*	1	8	1	23	7936*	1244	+
O=C(c1ccccc1)c1coc2ccc(O)c(CN3CCOCC3)c12	7.6*	15	2	1.8	24	13536*	1636	+
CCN(CC)C(=O)C1CCN(S(=O)(=O)c2ccc(C3CNC(=O)C3)cc2)CC1 (stereo unspecified)	0.33	13	-1	0.4	16	.	.	.
COc1ccc(Cl)cc1Nc1nc(-c2sc(NC(=O)c3ccccc3)nc2C)cs1	.	.	.	-0.34	.	.	.	.
CCc1nnc(NC(=O)CSc2nc(C)c3c(c2C#N)CCCC3)s1	5.8*	.	3	0.61	.	11752*	.	+

Screening data deposited in PubChem by several laboratories.
